Reference: ChEMBL document CHEMBL1157747, “Discovery, structure-activity relationships, pharmacokinetics, and efficacy of glucokinase activator (2R)-3-cyclopentyl-2-(4-methanesulfonylphenyl)-N-thiazol-2-yl-propionamide (RO0281675)” (J Med Chem, 2010)
Converted amounts (≈) assume the structure as drawn. The source made the active and inactive calls. The calls are words filed in the database; no cut-off is given here.

How the values were obtained:
[1] = tested on: Glucokinase (Homo sapiens); assay: Activity of glucokinase assessed as stimulatory concentration required to increase 1.5 fold enzymatic activity
[2] = tested on: Glucokinase (Homo sapiens); assay: Activity of glucokinase at 30 uM
[3] = tested on: Glucokinase (Homo sapiens); assay: Activation of glucokinase assessed as […] in Km at 20 uM relative to control
[4] = AUC (0 to infinity) in CD rat at 10 mg/kg, po; type: ADME, organism-based; parameters: time infinity, dose 10 mg/kg, route oral; details: plasma
[5] = AUC (0 to infinity) in CD rat at 5 mg/kg, iv; type: ADME, organism-based; parameters: time infinity, dose 5 mg/kg, route intravenous; details: plasma
[6] = tested on: Glucokinase (Homo sapiens); assay: Activation of glucokinase assessed as increase in Vmax at 1 uM relative to control
[7] = Clearance in CD rat at 5 mg/kg, iv; type: ADME, organism-based; parameters: dose 5 mg/kg, route intravenous; details: in vivo
[8] = tested on: Glucokinase (Homo sapiens); assay: Activation of glucokinase assessed as […] in Km at 1 uM relative to control
[9] = Oral bioavailability in CD rat at 10 mg/kg; type: ADME, organism-based; details: in vivo
[10] = Volume of distribution at steady state in CD rat at 5 mg/kg, iv; type: ADME, organism-based; parameters: dose 5 mg/kg, route intravenous; details: in vivo, read-out: Vdss
[11] = AUC (0 to infinity) in CD rat at 30 mg/kg, po; type: ADME, organism-based; parameters: time infinity, dose 30 mg/kg, route oral; details: plasma
[12] = tested on: Glucokinase (Homo sapiens); assay: Activation of glucokinase at 20 uM relative to control
[13] = tested on: Pancreatic islet; assay: […] of glucose-stimulated insulin secretion in C57BL/6J mouse isolated pancreatic islets cells after 4 to 5 days
[14] = Cmax in CD rat at 10 mg/kg, po; type: ADME, organism-based; parameters: dose 10 mg/kg, route oral; details: in vivo
[15] = Tmax in CD rat at 30 mg/kg, po; type: ADME, organism-based; parameters: dose 30 mg/kg, route oral; details: in vivo
[16] = Tmax in CD rat at 10 mg/kg, po; type: ADME, organism-based; parameters: dose 10 mg/kg, route oral; details: in vivo
[17] = Cmax in CD rat at 30 mg/kg, po; type: ADME, organism-based; parameters: dose 30 mg/kg, route oral; details: in vivo
[18] = Oral bioavailability in CD rat at 30 mg/kg; type: ADME, organism-based; details: in vivo
[19] = tested on: Mus musculus; assay: Reduction in glucose AUC in C57BL/6J mouse at 50 mg/kg, po pretreated 30 mins by oral glucose tolerance test relative to control; type: functional, organism-based; parameters: dose 50 mg/kg
Procedure, shortened: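 Male C57BL/6J mice got a single oral 50 mg/kg dose and underwent an oral glucose tolerance test. Fasting glucose and glucose tolerance were compared with vehicle-treated animals. Values are mean ± STD, n = 6 per time point; Student's t test, P < 0.05.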

[20] = tested on: Glucokinase (Homo sapiens); assay: Activity of glucokinase up to 10 uM
[21] = Aqueous solubility of the compound; type: physicochemical

| Activity [1] | SMILES | further results |
| --- | --- | --- |
| 1.7 µM | O=C(Nc1nccs1)C(CC1CCCC1)c1cccc(Cl)c1 (configuration not stated) | – |
| 1.8 µM | O=C(Nc1nccs1)C(CC1CCCC1)c1ccc(SC(F)(F)F)cc1 (configuration not stated) | – |
| – | O=C(Nc1nccs1)C(Cc1ccccc1)c1ccc(Cl)c(Cl)c1 (configuration not stated) | Activity [2]: inactive |
| – | O=C1NCCN1C(=O)C(CC1CCCC1)c1ccc(Cl)c(Cl)c1 (configuration not stated) | Activity [2]: inactive |
| 3.7 µM | CNC(=O)NC(=O)C(CC1CCCC1)c1cccc(Cl)c1 (configuration not stated) | – |
| 0.82 µM | COC(=O)Cc1csc(NC(=O)C(CC2CCCC2)c2ccc(Cl)c(Cl)c2)n1 (configuration not stated) | – |
| 3.2 µM | COC(=O)CCNC(=O)NC(=O)C(CC1CCCC1)c1ccc(Cl)c(Cl)c1 (configuration not stated) | – |
| 4.4 µM | NC(=O)NC(=O)C(CC1CCCC1)c1ccc(Cl)c(Cl)c1 (configuration not stated) | – |
| 1.4 µM | O=C(Nc1nccs1)C(CC1CCCC1)c1cccc(S(=O)(=O)C(F)(F)F)c1 (configuration not stated) | – |
| 10 µM | NC(=O)NC(=O)C(CC1CCC1)c1ccc(Cl)c(Cl)c1 (configuration not stated) | – |
| – | CCCCNC(=O)NC(=O)C(CC1CCCC1)c1ccc(Cl)c(Cl)c1 (configuration not stated) | Activity [2]: inactive |
| 0.84 µM | O=C(Nc1nccs1)C(CC1CCCC1)c1ccc([N+](=O)[O-])cc1 (configuration not stated) | – |
| 0.53 µM | CCNC(=O)NC(=O)C(CC1CCCC1)c1ccc(Cl)c(Cl)c1 (configuration not stated) | – |
| 1.3 µM | CCOC(=O)CNC(=O)NC(=O)C(CC1CCCC1)c1ccc(Cl)c(Cl)c1 (configuration not stated) | – |
| 3.2 µM | CNC(=O)NC(=O)C(CC1CCCC1)c1ccc(SC)cc1 (configuration not stated) | – |
| 40 µM | NC(=O)NC(=O)C(CC1CC1)c1ccc(Cl)c(Cl)c1 (configuration not stated) | – |
| 0.75 µM | O=C(Nc1ncc(CO)s1)C(CC1CCCC1)c1ccc(Cl)c(Cl)c1 (configuration not stated) | – |
| 3.8 µM | CNC(=O)NC(=O)C(CC1CCCC1)c1ccc(Br)cc1 (configuration not stated) | – |
| 8.5 µM | CNC(=O)NC(=O)C(CC1CCCC1)c1ccc(F)c(F)c1 (configuration not stated) | – |
| 3.8 µM | CNC(=S)NC(=O)C(CC1CCCC1)c1ccc(Cl)c(Cl)c1 (configuration not stated) | – |
| 0.41 µM | CNC(=O)NC(=O)[C@H](CC1CCCC1)c1ccc(Cl)c(Cl)c1 | fold change (FC) [3]: 0.22; AUC(0-inf) [4]: 455 ng·h/mL; AUC(0-inf) [5]: 1880 ng·h/mL; fold change (FC) [6]: 1.4; clearance [7]: 43.5 mL/min/kg; fold change (FC) [8]: 0.66; bioavailability [9]: 12%; Vd [10]: 4.21 L/kg; AUC(0-inf) [11]: 1460 ng·h/mL; fold change (FC) [12]: 1.7; Activity [13]: Dose-dependent effect; Cmax [14]: 133 µg/mL; Tmax [15]: 3.3 h; Tmax [16]: 1.4 h; Cmax [17]: 0.471 µg/mL; bioavailability [18]: 13%; Activity [19]: Active |
| 0.61 µM | CCOC(=O)Cc1csc(NC(=O)C(CC2CCCC2)c2ccc(Cl)c(Cl)c2)n1 (configuration not stated) | – |

| Activity [1] | SMILES | further results |
| --- | --- | --- |
| – | CS(=O)(=O)c1ccc([C@@H](CC2CCCC2)C(=O)Nc2nccs2)cc1 [Ro-281675] | AUC(0-inf) [4]: 5150 ng·h/mL; AUC(0-inf) [5]: 2770 ng·h/mL; clearance [7]: 30 mL/min/kg; bioavailability [9]: 92.8%; Vd [10]: 2.16 L/kg; AUC(0-inf) [11]: 51700 ng·h/mL; Activity [13]: Dose-dependent effect; Cmax [14]: 1140 µg/mL; Tmax [15]: 4.7 h; Tmax [16]: 3.3 h; Cmax [17]: 4300 µg/mL; Activity [19]: Active |
| – | O=C(O)CCNC(=O)NC(=O)C(CC1CCCC1)c1ccc(Cl)c(Cl)c1 (configuration not stated) | Activity [2]: inactive |
| 1.2 µM | Cc1csc(NC(=O)C(CC2CCCC2)c2ccc(Cl)c(Cl)c2)n1 (configuration not stated) | – |
| 26 µM | O=C(O)c1cnc(NC(=O)C(CC2CCCC2)c2ccc(Cl)c(Cl)c2)s1 (configuration not stated) | – |
| 1.5 µM | CNC(=O)NC(=O)C(CC1CCCC1)c1ccc(S(C)(=O)=O)cc1 (configuration not stated) | – |
| inactive | O=C(O)CNC(=O)NC(=O)C(CC1CCCC1)c1ccc(Cl)c(Cl)c1 (configuration not stated) | – |
| 3.1 µM | O=C(Nc1nccs1)C(CC1CCCC1)c1ccc(Cl)cc1 (configuration not stated) | – |
| 8 µM | O=C(O)Cc1csc(NC(=O)C(CC2CCCC2)c2ccc(Cl)c(Cl)c2)n1 (configuration not stated) | – |
| 0.3 µM | CNC(=O)NC(=O)C(CC1CCCC1)c1ccc(S(=O)(=O)C(F)(F)F)cc1 (configuration not stated) | – |
| – | N=C(N)NC(=O)C(CC1CCCC1)c1ccc(Cl)c(Cl)c1 (configuration not stated) | Activity [2]: inactive |
| 0.99 µM | O=C(Nc1nc(CO)cs1)C(CC1CCCC1)c1ccc(Cl)c(Cl)c1 (configuration not stated) | – |
| 8.9 µM | NC(=O)NC(=O)C(CC1CCCCC1)c1ccc(Cl)c(Cl)c1 (configuration not stated) | – |
| 28.2 µM | CNC(=O)NC(=O)C(CC1CCCC1)c1ccccc1 (configuration not stated) | – |
| 3.4 µM | O=C(NCCO)NC(=O)C(CC1CCCC1)c1ccc(Cl)c(Cl)c1 (configuration not stated) | – |
| 12 µM | NC(=O)NC(=O)C(CC1CCCCCC1)c1ccc(Cl)c(Cl)c1 (configuration not stated) | – |
| 6 µM | CNC(=O)NC(=O)C(CC(C)C)c1ccc(Cl)c(Cl)c1 (configuration not stated) | – |
| 1 µM | CNC(=O)NC(=O)C(CC1CCCC1)c1ccc(Cl)c(Cl)c1 (configuration not stated) | – |
| 2.2 µM | CSc1ccc(C(CC2CCCC2)C(=O)Nc2nccs2)cc1 (configuration not stated) | – |
| 1 µM | CNC(=O)NC(=O)C(CC1CCCC1)c1cccc(S(=O)(=O)C(F)(F)F)c1 (configuration not stated) | – |
| 1.4 µM | CNC(=O)NC(=O)C(CC1CCCCC1)c1ccc(Cl)c(Cl)c1 (configuration not stated) | – |
| 2.7 µM | CCOC(=O)c1csc(NC(=O)C(CC2CCCC2)c2ccc(Cl)c(Cl)c2)n1 (configuration not stated) | – |
| – | CC(C)CC(C(=O)NC(=O)N(C)C)c1ccc(Cl)c(Cl)c1 (configuration not stated) | Activity [2]: inactive |

| Activity [1] | SMILES | further results |
| --- | --- | --- |
| 29 µM | CC(C)CC(C(=O)NC(N)=O)c1ccc(Cl)c(Cl)c1 (configuration not stated) | – |
| – | CNC(=O)NC(=O)[C@@H](CC1CCCC1)c1ccc(Cl)c(Cl)c1 | Activity [20]: inactive; Activity [2]: inactive |
| 0.55 µM | COC(=O)CNC(=O)NC(=O)C(CC1CCCC1)c1ccc(Cl)c(Cl)c1 (configuration not stated) | – |
| 1.3 µM | CCCNC(=O)NC(=O)C(CC1CCCC1)c1ccc(Cl)c(Cl)c1 (configuration not stated) | – |
| 1.6 µM | Cc1nc(NC(=O)C(CC2CCCC2)c2ccc(Cl)c(Cl)c2)sc1C (configuration not stated) | – |
| – | CNC(=O)NC(=O)C(CCC1CCCC1)c1ccc(Cl)c(Cl)c1 (configuration not stated) | Activity [2]: inactive |
| 0.94 µM | O=C(Nc1nccs1)C(CC1CCCC1)c1ccc(Cl)c(Cl)c1 (configuration not stated) | solubility [21]: 5 µg/mL (≈ 13.5 µM) |
| 1.4 µM | CNC(=O)NC(=O)C(CC1CCCC1)c1ccc(SC(F)(F)F)cc1 (configuration not stated) | – |
| 2.2 µM | C[S+]([O-])c1ccc(C(CC2CCCC2)C(=O)Nc2nccs2)cc1 (configuration not stated) | – |
| 8.4 µM | CCOC(=O)CCNC(=O)NC(=O)C(CC1CCCC1)c1ccc(Cl)c(Cl)c1 (configuration not stated) | – |
| 0.64 µM | Cc1cnc(NC(=O)C(CC2CCCC2)c2ccc(Cl)c(Cl)c2)s1 (configuration not stated) | – |
| 1.3 µM | C=CCNC(=O)NC(=O)C(CC1CCCC1)c1ccc(Cl)c(Cl)c1 (configuration not stated) | – |
| 8 µM | CCOC(=O)c1cnc(NC(=O)C(CC2CCCC2)c2ccc(Cl)c(Cl)c2)s1 (configuration not stated) | – |
| 5.4 µM | CNC(=O)NC(=O)C(CC1CCCC1)c1ccc(Cl)cc1 (configuration not stated) | – |
| 29 µM | O=C(O)c1csc(NC(=O)C(CC2CCCC2)c2ccc(Cl)c(Cl)c2)n1 (configuration not stated) | – |
| 0.84 µM | O=C(Nc1nc(CCO)cs1)C(CC1CCCC1)c1ccc(Cl)c(Cl)c1 (configuration not stated) | – |
| 0.92 µM | COC(=O)c1cnc(NC(=O)C(CC2CCCC2)c2ccc(Cl)c(Cl)c2)s1 (configuration not stated) | – |
| 6.3 µM | CC(C)CNC(=O)NC(=O)C(CC1CCCC1)c1ccc(Cl)c(Cl)c1 (configuration not stated) | – |
| 0.19 µM | O=C(Nc1nccs1)C(CC1CCCC1)c1ccc(S(=O)(=O)C(F)(F)F)cc1 (configuration not stated) | – |
| – | CNC(=O)N(C)C(=O)C(CC1CCCC1)c1ccc(Cl)c(Cl)c1 (configuration not stated) | Activity [2]: inactive |
| 5.4 µM | CNC(=O)NC(=O)C(CC1CCCC1)c1ccc([N+](=O)[O-])cc1 (configuration not stated) | – |
| 0.5 µM | COC(=O)c1csc(NC(=O)C(CC2CCCC2)c2ccc(Cl)c(Cl)c2)n1 (configuration not stated) | solubility [21]: 24 µg/mL (≈ 56.2 µM) |
